The record followed here is ChEMBL document CHEMBL3244146, “Pyranenamines: a new series of antiallergic compounds” (1979).

In experiment [1] the test system is Rattus norvegicus. Nature of the experiment: Antiallergic activity in iv dosed rat assessed as inhibition of egg albumin-induced passive cutaneous anaphylaxis treated for 30 secs followed by egg albumin-challenge measured after 30 mins. The class given is functional. The following applies: 0.5 h, read-out: ID50 (the source's name).
The subject of experiment [2] is Rattus norvegicus. In words: Antiallergic activity in rat assessed as inhibition of egg albumin-induced passive cutaneous anaphylaxis at 50 mg/kg, po treated for 15 mins followed by egg albumin-challenge measured after 30 mins relative to control. The class given is functional. The method, boiled down:
(§1)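 Oral PCA in rats: intradermal antiserum at four back sites (dose giving ~12×12 mm wheal), compound po 48 h later, 15 min before iv challenge with 0.5 mL saline containing 5 mg Evans blue plus 5 mg egg albumin; skin bluing read 30 min after challenge on two axes per wheal; six rats per dose versus ≥6 vehicle controls; percent inhibition from mean wheal size, one-sided t test.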

For experiment [3], the system named is Rattus norvegicus. In words: Antiallergic activity in rat assessed as inhibition of egg albumin-induced passive cutaneous anaphylaxis at 5 mg/kg, iv treated for 30 secs followed by egg albumin-challenge measured after 30 mins relative to control. It is filed as functional. The following applies: 0.5 h.
Experiment [4] has as its system Rattus norvegicus. In words: Antiallergic activity in rat assessed as inhibition of egg albumin-induced passive cutaneous anaphylaxis at 25 mg/kg, po treated for 15 mins followed by egg albumin-challenge measured after 30 mins relative to control. It is filed as functional. The method, boiled down: as §1
Experiment [5] is described as follows: Antiallergic activity in passively sensitized rhesus monkey lungs assessed as inhibition of antigen-induced histamine release at 1 x 10^-4 M by fluorometric analysis relative to control. The class given is functional, Macaca mulatta, Lung. In a few lines:
(§2)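 Passively sensitized fragmented lung from a young adult male rhesus monkey, challenged with IgE-antihuman IgE; histamine release measured fluorometrically and SRS-A estimated by guinea pig ileum bioassay; inhibition relative to control; replicates given as number of separate lung preparations.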

Experiment [6] can be described thus: Antiallergic activity in passively sensitized rhesus monkey lungs assessed as inhibition of antigen-induced slow reacting substance of anaphylaxis release at 1 x 10^-4 M relative to control. It is filed as functional, Macaca mulatta, Lung. The method, boiled down:
as §2

Experiment [7] concerns Rattus norvegicus. Nature of the experiment: Antiallergic activity in rat assessed as inhibition of egg albumin-induced passive cutaneous anaphylaxis at 10 mg/kg, iv treated for 30 secs followed by egg albumin-challenge measured after 30 mins relative to control. It is filed as functional. To be noted: 0.5 h.
Experiment [8] has as its system Lung. Nature of the experiment: Antiallergic activity in passively sensitized albino rat lungs assessed as inhibition of antigen-induced histamine release at 6.6 x 10^-6 M by fluorometric analysis relative to control. The class given is functional. The method, boiled down:
(§3)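 Fragmented lung from adult male Charles River albino rats, passively sensitized, then antigen-challenged with compound present; released histamine measured fluorometrically; inhibition reported relative to control, with replicate count given as number of separate lung preparations.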

Experiment [9] concerns Rattus norvegicus. In words: Antiallergic activity in po dosed rat assessed as inhibition of egg albumin-induced passive cutaneous anaphylaxis treated for 15 mins followed by egg albumin-challenge measured after 30 mins. The class given is functional. To be noted: read-out: ID50 (the source's name). In a few lines: as §1
For experiment [10], the system named is Lung. Nature of the experiment: Antiallergic activity in passively sensitized albino rat lungs assessed as inhibition of antigen-induced histamine release at 1.6 x 10^-4 M by fluorometric analysis relative to control. It is filed as functional. The method, boiled down: as §3
Experiment [11] can be described thus: Antiallergic activity in passively sensitized rhesus monkey lungs assessed as inhibition of antigen-induced slow reacting substance of anaphylaxis release at 6.6 x 10^-6 M relative to control. The class given is functional, Macaca mulatta, Lung. In a few lines: as §2
Experiment [12] can be described thus: Antiallergic activity in passively sensitized rhesus monkey lungs assessed as inhibition of antigen-induced histamine release at 6.6 x 10^-6 M by fluorometric analysis relative to control. It is filed as functional, Macaca mulatta, Lung. The method, boiled down:
as §2

Experiment [13] in a line: Antiallergic activity in passively sensitized rhesus monkey lungs assessed as inhibition of antigen-induced slow reacting substance of anaphylaxis release at 1.6 x 10^-4 M relative to control. The class given is functional, Macaca mulatta, Lung. The method, boiled down:
as §2

For experiment [14], the system named is Lung. In words: Antiallergic activity in passively sensitized albino rat lungs assessed as inhibition of antigen-induced histamine release at 6.6 x 10^-7 M by fluorometric analysis relative to control. The class given is functional. The method, boiled down: as §3
The nature of experiment [15]: Antiallergic activity in passively sensitized rhesus monkey lungs assessed as inhibition of antigen-induced histamine release at 3.3 x 10^-5 M by fluorometric analysis relative to control. The class given is functional, Macaca mulatta, Lung. The method, boiled down: as §2
The nature of experiment [16]: Antiallergic activity in passively sensitized rhesus monkey lungs assessed as inhibition of antigen-induced slow reacting substance of anaphylaxis release at 3.3 x 10^-5 M relative to control. The class given is functional, Macaca mulatta, Lung. The method, boiled down: as §2
Experiment [17] can be described thus: Antiallergic activity in passively sensitized rhesus monkey lungs assessed as inhibition of antigen-induced histamine release at 1.6 x 10^-4 M by fluorometric analysis relative to control. It is filed as functional, Macaca mulatta, Lung. The method, boiled down: as §2
In experiment [18] the test system is Lung. In words: Antiallergic activity in passively sensitized albino rat lungs assessed as inhibition of antigen-induced histamine release at 1 x 10^-8 M by fluorometric analysis relative to control. The class given is functional. In a few lines:
as §3

The subject of experiment [19] is Lung. Nature of the experiment: Antiallergic activity in passively sensitized albino rat lungs assessed as inhibition of antigen-induced histamine release at 1 x 10^-5 M by fluorometric analysis relative to control. The class given is functional. In a few lines:
as §3

The test system of experiment [20] is Lung. In words: Antiallergic activity in passively sensitized albino rat lungs assessed as inhibition of antigen-induced histamine release at 1 x 10^-6 M by fluorometric analysis relative to control. It is filed as functional. The method, boiled down: as §3
Experiment [21] relates to Lung. Nature of the experiment: Antiallergic activity in passively sensitized albino rat lungs assessed as inhibition of antigen-induced histamine release at 1 x 10^-7 M by fluorometric analysis relative to control. The class given is functional. The method, boiled down:
as §3

A short description of experiment [22]: Antiallergic activity in passively sensitized rhesus monkey lungs assessed as inhibition of antigen-induced histamine release at 5.3 x 10^-5 M by fluorometric analysis relative to control. It is filed as functional, Macaca mulatta, Lung. In a few lines:
as §2

The test system of experiment [23] is Lung. In words: Antiallergic activity in passively sensitized albino rat lungs assessed as inhibition of antigen-induced histamine release at 1.3 x 10^-3 M by fluorometric analysis relative to control. It is filed as functional. In a few lines: as §3
Experiment [24] is described as follows: Antiallergic activity in passively sensitized rhesus monkey lungs assessed as inhibition of antigen-induced slow reacting substance of anaphylaxis release at 2.7 x 10^-4 M relative to control. The class given is functional, Macaca mulatta, Lung. The method, boiled down:
as §2

Experiment [25] is described as follows: Antiallergic activity in passively sensitized rhesus monkey lungs assessed as inhibition of antigen-induced slow reacting substance of anaphylaxis release at 5.3 x 10^-5 M relative to control. It is filed as functional, Macaca mulatta, Lung. In a few lines: as §2
A short description of experiment [26]: Antiallergic activity in passively sensitized rhesus monkey lungs assessed as inhibition of antigen-induced histamine release at 2.7 x 10^-4 M by fluorometric analysis relative to control. It is filed as functional, Macaca mulatta, Lung. The method, boiled down:
as §2

Experiment [27] has as its system Lung. Nature of the experiment: Antiallergic activity in passively sensitized albino rat lungs assessed as inhibition of antigen-induced histamine release at 2.7 x 10^-4 M by fluorometric analysis relative to control. It is filed as functional. In a few lines: as §3
Experiment [28] is described as follows: Antiallergic activity in passively sensitized rhesus monkey lungs assessed as inhibition of antigen-induced slow reacting substance of anaphylaxis release at 1.3 x 10^-3 M relative to control. The class given is functional, Macaca mulatta, Lung. The method, boiled down: as §2
Experiment [29] deals with Lung. In words: Antiallergic activity in passively sensitized albino rat lungs assessed as inhibition of antigen-induced histamine release at 5.3 x 10^-5 M by fluorometric analysis relative to control. The class given is functional. In a few lines:
as §3

Experiment [30] in a line: Antiallergic activity in passively sensitized rhesus monkey lungs assessed as inhibition of antigen-induced histamine release at 1.3 x 10^-3 M by fluorometric analysis relative to control. It is filed as functional, Macaca mulatta, Lung. The method, boiled down:
as §2

Experiment [31] in a line: Antiallergic activity in passively sensitized rhesus monkey lungs assessed as inhibition of antigen-induced slow reacting substance of anaphylaxis release at 1 x 10^-5 M relative to control. It is filed as functional, Macaca mulatta, Lung. The method, boiled down:
as §2

Experiment [32] is described as follows: Antiallergic activity in passively sensitized rhesus monkey lungs assessed as inhibition of antigen-induced histamine release at 1 x 10^-5 M by fluorometric analysis relative to control. It is filed as functional, Macaca mulatta, Lung. In a few lines:
as §2

As to `CC(=O)Nc1cc(NC(C)=O)cc(N/C(C)=C2\C(=O)OC(=O)C(C(C)=O)=C2O)c1`, the ED50 in the experiment with Rattus norvegicus [1] stood at 0.01 mg/kg. In the experiment on Rattus norvegicus [2], the inhibition in vivo at 50 mg/kg was -1%.
In the case of `CC(=O)C1=C(O)/C(=C(\C)N(C)c2ccc(O)cc2)C(=O)OC1=O`, the inhibition in vivo at 5 mg/kg in the experiment on Rattus norvegicus [3] amounted to 42%.
With `CC(=O)Nc1cc(N)cc(N/C(C)=C2\C(=O)OC(=O)C(C(C)=O)=C2O)c1`, the inhibition in vivo at 25 mg/kg with Rattus norvegicus [4] worked out at 11%. The ED50 in the experiment on Rattus norvegicus [1] came out at 0.1 mg/kg. Further, the results for the “inhibition (INH)” value in experiment [5] and in [6] were 17% and 8%, respectively.
On to `CC(=O)C1=C(O)/C(=C(\C)Nc2ccc(C)cc2)C(=O)OC1=O`, for which the inhibition in vivo at 10 mg/kg in the experiment with Rattus norvegicus [7] amounted to 33%.
As for `CCC(=O)c1c(O)oc(=O)c(C(=O)CC)c1O`, the inhibition in vivo at 10 mg/kg with Rattus norvegicus [7] came out at 39%.
As to `COC(=O)c1ccc(N/C(C)=C2\C(=O)OC(=O)C(C(C)=O)=C2O)cc1`, the inhibition in vivo at 5 mg/kg in the experiment on Rattus norvegicus [3] was 6%.
`CC(=O)C1=C(O)/C(=C(\C)Nc2ccc(O)cc2)C(=O)OC1=O`: the “inhibition (INH)” value is on record as 44% in the experiment with Lung [8]; 45% with Lung [10]; 8.6% in experiment [11]; 18% in [12]; 51% in experiment [13]; 34% in the experiment with Lung [14]. The “inhibition (INH)” value was 50% in [15], 33% in [16] and 59% in experiment [17]. In addition, the ED50 with Rattus norvegicus [9] came out at 29 mg/kg; in the experiment on Rattus norvegicus [1], 1.3 mg/kg.
Take `CCC(=O)Nc1cc(N/C(C)=C2\C(=O)OC(=O)C(C(C)=O)=C2O)ccc1O`: the “inhibition (INH)” value was 41% in the experiment with Lung [18], 65% with Lung [19], 66% in the experiment with Lung [20] and 70% with Lung [21]. The ED50 amounted to 0.6 mg/kg in the experiment on Rattus norvegicus [9] and 0.4 mg/kg in the experiment on Rattus norvegicus [1].
Take `CC(=O)C1=C(O)/C(=C(\C)Nc2cccc(Cl)c2)C(=O)OC1=O`: the inhibition in vivo at 10 mg/kg in the experiment with Rattus norvegicus [7] stood at 74%.
The same measure, in the same setting: next, `CCCCC(=O)c1c(O)oc(=O)c(C(=O)CCCC)c1O`: 69%; `CC(=O)C1=C(O)/C(=C(\C)Nc2ccc([N+](=O)[O-])cc2)C(=O)OC1=O`: 17%; `CC(=O)C1=C(O)/C(=C(\C)Nc2ccccc2)C(=O)OC1=O`: 76%.
`CC(=O)C1=C(O)/C(=C(\C)Nc2ccc(O)c(NC(=O)C(C)C)c2)C(=O)OC1=O`: the ED50 was found to be 3.3 mg/kg in the experiment on Rattus norvegicus [9] and 0.2 mg/kg in the experiment with Rattus norvegicus [1]. Further, the results for the “inhibition (INH)” value in the experiment with Lung [20] and with Lung [21] were 78% and 81%, respectively.
As for `O=C([O-])c1cc(=O)c2c(OCC(O)COc3cccc4oc(C(=O)[O-])cc(=O)c34)cccc2o1.[Na+].[Na+]` [CROMOLYN SODIUM], the “inhibition (INH)” value came out at 11% in experiment [22]; 56% in the experiment on Lung [23]; 36% in [24]; 24% in experiment [25]; 37% in experiment [26]; 47% in the experiment with Lung [27]. The “inhibition (INH)” value came out at 27% in experiment [28], 32% in the experiment on Lung [29] and 54% in experiment [30]. For the same compound, the ED50 in the experiment with Rattus norvegicus [1] was found to be 0.9 mg/kg.
Take `CCOC(=O)C(=O)Nc1cc(NC(=O)C(=O)OCC)cc(N/C(C)=C2\C(=O)OC(=O)C(C(C)=O)=C2O)c1`: the ED50 came to 6.5 mg/kg with Rattus norvegicus [9] and 0.03 mg/kg in the experiment on Rattus norvegicus [1].
In the case of `CC(=O)Nc1cc(O)cc(N/C(C)=C2\C(=O)OC(=O)C(C(C)=O)=C2O)c1`, the inhibition in vivo at 25 mg/kg in the experiment with Rattus norvegicus [4] was determined as 2%. Moreover, the ED50 in the experiment on Rattus norvegicus [1] stood at 0.02 mg/kg. Further, the “inhibition (INH)” value in experiment [31] amounted to 6%; in [32], 17%; in experiment [5], 57%; in experiment [6], 22%.

A word on the inhibition in vivo: it is the relative decrease from the control value, in per cent.
